# Assays:
# [1] = Drug level in healthy human lung epithelial lining fluid at 400 mg, po every 12 hrs for 7 days measured after 8 hrs of last dose; assay type: ADME, organism-based; conditions: read-out: Drug uptake
# Procedure, shortened: (§1)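 Healthy adults got 400 mg oral suspension (40 mg/ml) 10 min after a high-fat meal every 12 h, for 14 doses over 8 days. Each subject had one bronchoscopy with BAL under topical lidocaine, no sedation, at 3, 5, 8, 12 or 24 h after the last dose. BAL fluid was spun at 400 x g for 5 min at 4°C. Supernatant and cell pellet were frozen at –70°C and assayed by LC-MS/MS against a plasma calibration curve. ELF volume was derived from urea.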
# Homo sapiens [2] = assay: Toxicity in healthy human plasma assessed as blood chemistry analysis at 400 mg, po every 12 hrs for 7 days; assay type: organism-based; conditions: in vivo
# Procedure, shortened: (§2)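 Safety in healthy adults (21 to 55 y) given 400 mg orally every 12 h with a high-fat meal for 14 doses. Screening blood chemistry, hematology, urinalysis and ECG (corrected QT) were repeated on day 8.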
# Plasma = assay: T>MIC90 in healthy human plasma at 400 mg, po every 12 hrs for 7 days; assay type: functional
# [3] = Cmax in healthy human lung epithelial lining fluid at 400 mg, po every 12 hrs for 7 days; assay type: ADME, organism-based; design: dose 400 mg, route oral
# Procedure, shortened: (§3)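 Noncompartmental analysis of day-8 concentration-time data after 14 oral 400 mg doses every 12 h. Plasma parameters came from each subject's profile. ELF and alveolar cell values came from mean concentrations at each BAL time (3 to 24 h). AUC0-12 was calculated by the linear trapezoidal method.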
# [4] = Ratio of Drug level in healthy human lung epithelial lining fluid to drug level in healthy human plasma at 400 mg, po every 12 hrs for 7 days measured after 12 hrs of last dose; assay type: ADME, organism-based
# [5] = Ratio of Cmax in healthy human lung epithelial lining fluid at 400 mg, po every 12 hrs for 7 days to MIC90 for Aspergillus spp.; assay type: functional
# [6] = Drug level in healthy human alveolar cell at 400 mg, po every 12 hrs for 7 days measured after 12 hrs of last dose; assay type: ADME, organism-based, Pneumocyte; conditions: alveolar cells, read-out: Drug uptake; procedure, shortened: as §1
# [7] = Ratio of Drug level in healthy human alveolar cell to drug level in healthy human plasma at 400 mg, po every 12 hrs for 7 days measured after 8 hrs of last dose; assay type: ADME, organism-based, Pneumocyte; conditions: alveolar cells / plasma
# [8] = Cmax in healthy human plasma at 400 mg, po every 12 hrs for 7 days; assay type: ADME, organism-based; design: dose 400 mg, route oral; procedure, shortened: as §3
# [9] = Ratio of Drug level in healthy human lung epithelial lining fluid to drug level in healthy human plasma at 400 mg, po every 12 hrs for 7 days measured after 5 hrs of last dose; assay type: ADME, organism-based
# [10] = Drug level in healthy human lung epithelial lining fluid at 400 mg, po every 12 hrs for 7 days measured after 12 hrs of last dose; assay type: ADME, organism-based; conditions: read-out: Drug uptake; procedure, shortened: as §1
# Homo sapiens [11] = assay: Toxicity in healthy human assessed as vital adverse effects at 400 mg, po every 12 hrs for 7 days; assay type: organism-based; conditions: in vivo; procedure, shortened: as §2
# Homo sapiens [12] = assay: Toxicity in healthy human plasma assessed as hematological analysis at 400 mg, po every 12 hrs for 7 days; assay type: organism-based; conditions: in vivo; procedure, shortened: as §2
# [13] = Drug level in healthy human plasma at 400 mg, po every 12 hrs for 7 days measured after 24 hrs of last dose; assay type: ADME, organism-based; conditions: read-out: Drug uptake
# Procedure, shortened: (§4)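 Same dosing: 400 mg oral suspension after a high-fat meal every 12 h, 14 doses. Blood went into EDTA tubes at 0, 3, 5, 8, 12 and 24 h after the final dose and was spun at 1,300 x g for 10 min at 4°C. Plasma was frozen and assayed by validated LC-MS/MS, LLOQ 1.00 ng/ml, calibration 1.00 to 4,000 ng/ml.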
# [14] = Ratio of Drug level in healthy human lung epithelial lining fluid to drug level in healthy human plasma at 400 mg, po every 12 hrs for 7 days measured after 8 hrs of last dose; assay type: ADME, organism-based
# [15] = Drug level in healthy human plasma at 400 mg, po every 12 hrs for 7 days measured after 12 hrs of last dose; assay type: ADME, organism-based; conditions: read-out: Drug uptake; procedure, shortened: as §4
# [16] = Ratio of Cmax in healthy human alveolar cell at 400 mg, po every 12 hrs for 7 days to MIC90 for Aspergillus spp.; assay type: functional, Pneumocyte
# [17] = Drug level in healthy human lung epithelial lining fluid at 400 mg, po every 12 hrs for 7 days measured after 3 hrs of last dose; assay type: ADME, organism-based; conditions: read-out: Drug uptake; procedure, shortened: as §1
# [18] = AUC (0 to 12 hrs) in healthy human plasma at 400 mg, po every 12 hrs for 7 days; assay type: ADME, organism-based; design: dose 400 mg, time < 12 hr, route oral; procedure, shortened: as §3
# [19] = Ratio of Drug level in healthy human lung epithelial lining fluid to drug level in healthy human plasma at 400 mg, po every 12 hrs for 7 days measured after 3 hrs of last dose; assay type: ADME, organism-based
# [20] = T>MIC90 in healthy human alveolar cell at 400 mg, po every 12 hrs for 7 days; assay type: functional, Pneumocyte
# [21] = Ratio of Drug level in healthy human alveolar cell to drug level in healthy human plasma at 400 mg, po every 12 hrs for 7 days measured after 3 hrs of last dose; assay type: ADME, organism-based, Pneumocyte; conditions: alveolar cells / plasma
# Homo sapiens [22] = assay: Cardiotoxicity in healthy human assessed as corrected QT intervals at 400 mg, po every 12 hrs for 8 days; conditions: in vivo
# [23] = Drug level in healthy human alveolar cell at 400 mg, po every 12 hrs for 7 days measured after 24 hrs of last dose; assay type: ADME, organism-based, Pneumocyte; conditions: alveolar cells, read-out: Drug uptake; procedure, shortened: as §1
# [24] = Ratio of Drug level in healthy human lung epithelial lining fluid to drug level in healthy human plasma at 400 mg, po every 12 hrs for 7 days measured after 24 hrs of last dose; assay type: ADME, organism-based
# [25] = Ratio of Cmax in healthy human plasma at 400 mg, po every 12 hrs for 7 days to MIC90 for Aspergillus spp.; assay type: functional
# [26] = Drug level in healthy human lung epithelial lining fluid at 400 mg, po every 12 hrs for 7 days measured after 5 hrs of last dose; assay type: ADME, organism-based; conditions: read-out: Drug uptake; procedure, shortened: as §1
# [27] = Protein binding in human; assay type: ADME, organism-based; conditions: in vivo, read-out: PB
# [28] = Cmax in healthy human alveolar cell at 400 mg, po every 12 hrs for 7 days; assay type: ADME, organism-based, Lung, Pneumocyte; design: dose 400 mg, route oral; conditions: alveolar cells; procedure, shortened: as §3
# [29] = Ratio of AUC (0 to 24 hrs) in healthy human plasma at 400 mg, po every 12 hrs for 7 days to MIC90 for Aspergillus spp.; assay type: functional
# [30] = Ratio of AUC (0 to 24 hrs) in healthy human alveolar cell at 400 mg, po every 12 hrs for 7 days to MIC90 for Aspergillus spp.; assay type: functional, Pneumocyte
# [31] = T>MIC90 in healthy human lung epithelial lining fluid at 400 mg, po every 12 hrs for 7 days; assay type: functional
# [32] = Drug level in healthy human plasma at 400 mg, po every 12 hrs for 7 days measured after 5 hrs of last dose; assay type: ADME, organism-based; conditions: read-out: Drug uptake; procedure, shortened: as §4
# [33] = Half life in human; assay type: ADME, organism-based; conditions: in vivo
# [34] = AUC (0 to 12 hrs) in healthy human alveolar cell at 400 mg, po every 12 hrs for 7 days; assay type: ADME, organism-based, Pneumocyte; design: time < 12 hr, dose 400 mg, route oral; conditions: alveolar cells; procedure, shortened: as §3
# [35] = AUC (0 to 12 hrs) in healthy human lung epithelial lining fluid at 400 mg, po every 12 hrs for 7 days; assay type: ADME, organism-based; design: time < 12 hr, dose 400 mg, route oral; procedure, shortened: as §3
# [36] = Tmax in healthy human alveolar cell at 400 mg, po every 12 hrs for 7 days; assay type: ADME, organism-based, Pneumocyte; conditions: alveolar cells; procedure, shortened: as §3
# [37] = Drug level in healthy human plasma at 400 mg, po every 12 hrs for 7 days measured after 8 hrs of last dose; assay type: ADME, organism-based; conditions: read-out: Drug uptake; procedure, shortened: as §4
# [38] = Drug level in healthy human alveolar cell at 400 mg, po every 12 hrs for 7 days measured after 3 hrs of last dose; assay type: ADME, organism-based, Pneumocyte; conditions: alveolar cells, read-out: Drug uptake; procedure, shortened: as §1
# Homo sapiens [39] = assay: Toxicity in healthy human assessed as urine analysis at 400 mg, po every 12 hrs for 7 days; assay type: organism-based; conditions: in vivo; procedure, shortened: as §2
# [40] = Drug level in healthy human alveolar cell at 400 mg, po every 12 hrs for 7 days measured after 8 hrs of last dose; assay type: ADME, organism-based, Pneumocyte; conditions: alveolar cells, read-out: Drug uptake; procedure, shortened: as §1
# [41] = Drug level in healthy human alveolar cell at 400 mg, po every 12 hrs for 7 days measured after 5 hrs of last dose; assay type: ADME, organism-based, Pneumocyte; conditions: alveolar cells, read-out: Drug uptake; procedure, shortened: as §1
# [42] = Ratio of Drug level in healthy human alveolar cell to drug level in healthy human plasma at 400 mg, po every 12 hrs for 7 days measured after 12 hrs of last dose; assay type: ADME, organism-based, Pneumocyte; conditions: alveolar cells / plasma
# [43] = Ratio of AUC (0 to 24 hrs) in healthy human lung epithelial lining fluid at 400 mg, po every 12 hrs for 7 days to MIC90 for Aspergillus spp.; assay type: functional
# [44] = Ratio of Drug level in healthy human alveolar cell to drug level in healthy human plasma at 400 mg, po every 12 hrs for 7 days measured after 5 hrs of last dose; assay type: ADME, organism-based, Pneumocyte; conditions: alveolar cells / plasma
# [45] = Drug level in healthy human plasma at 400 mg, po every 12 hrs for 7 days measured after 3 hrs of last dose; assay type: ADME, organism-based; conditions: read-out: Drug uptake; procedure, shortened: as §4
# [46] = Tmax in healthy human plasma at 400 mg, po every 12 hrs for 7 days; assay type: ADME, organism-based; procedure, shortened: as §3
# [47] = Tmax in healthy human lung epithelial lining fluid at 400 mg, po every 12 hrs for 7 days; assay type: ADME, organism-based; procedure, shortened: as §3
# [48] = Drug level in healthy human lung epithelial lining fluid at 400 mg, po every 12 hrs for 7 days measured after 24 hrs of last dose; assay type: ADME, organism-based; conditions: read-out: Drug uptake; procedure, shortened: as §1
# [49] = Ratio of Drug level in healthy human alveolar cell to drug level in healthy human plasma at 400 mg, po every 12 hrs for 7 days measured after 24 hrs of last dose; assay type: ADME, organism-based, Pneumocyte; conditions: alveolar cells / plasma
structure (smiles),measurement,setting,value
CC[C@@H]([C@H](C)O)n1ncn(-c2ccc(N3CCN(c4ccc(OC[C@@H]5CO[C@@](Cn6cncn6)(c6ccc(F)cc6F)C5)cc4)CC3)cc2)c1=O [POSACONAZOLE],concentration at 8 h,[1],1690 ng/mL
same,Activity,Homo sapiens [2],Non-toxic
same,T>MIC90,Plasma,22.3 h
same,Cmax,[3],1860 ng/mL
same,Kp at 12 h,[4],0.59
same,Ratio,[5],3.72
same,concentration at 12 h,[6],49000 ng/mL
same,Kp at 8 h,[7],32.5
same,Cmax,[8],2080 ng/mL
same,Kp at 5 h,[9],0.75
same,concentration at 12 h,[10],1020 ng/mL
same,Activity,Homo sapiens [11],Non-toxic
same,Activity,Homo sapiens [12],Non-toxic
same,concentration at 24 h,[13],1280 ng/mL
same,Kp at 8 h,[14],0.95
same,concentration at 12 h,[15],1620 ng/mL
same,Ratio,[16],175
same,concentration at 3 h,[17],1660 ng/mL
same,AUC at 12 h,[18],21900 ng·h/mL
same,Kp at 3 h,[19],1.08
same,T>MIC90,[20],24 h
same,Kp at 3 h,[21],34.5
same,Activity,Homo sapiens [22],Non-toxic
same,concentration at 24 h,[23],60700 ng/mL
same,Kp at 24 h,[24],0.92
same,Ratio,[25],4.15
same,concentration at 5 h,[26],1860 ng/mL
same,fraction unbound,[27],< 0.02
same,Cmax,[28],87700 ng/mL
same,Ratio,[29],87.6
same,Ratio,[30],2860
same,T>MIC90,[31],24 h
same,concentration at 5 h,[32],1930 ng/mL
same,half-life,[33],35 h
same,AUC at 12 h,[34],715000 ng·h/mL
same,AUC at 12 h,[35],18300 ng·h/mL
same,Tmax,[36],5 h
same,concentration at 8 h,[37],1730 ng/mL
same,concentration at 3 h,[38],46200 ng/mL
same,Activity,Homo sapiens [39],Non-toxic
same,concentration at 8 h,[40],60900 ng/mL
same,concentration at 5 h,[41],87700 ng/mL
same,Kp at 12 h,[42],27.3
same,Ratio,[43],73.2
same,Kp at 5 h,[44],44.3
same,concentration at 3 h,[45],1930 ng/mL
same,Tmax,[46],3.6 h
same,Tmax,[47],5 h
same,concentration at 24 h,[48],1800 ng/mL
same,Kp at 24 h,[49],34.9

# From ChEMBL document CHEMBL1629615, “Intrapulmonary pharmacokinetics and pharmacodynamics of posaconazole at steady state in healthy subjects” (Antimicrob Agents Chemother, 2009)
